Experimental data published in ChEMBL document CHEMBL4373708 (J Med Chem, 2019).

Key:
Chloride anion exchanger = biological target: T1, Chloride anion exchanger (Mus musculus, UniProt Q9WVC8); experiment: Inhibition of mouse slc26a3 expressed in FRT cells co-expressing EYFP-H148Q/I152L/F46L assessed as reduction in protein-mediated chloride/iodide exchange preincubated for 10 mins followed by NaI-substituted PBS addition and measured by YFP-based fluorescence assay; assay type: cell-based
T1 sequence (Q9WVC8 whole entry): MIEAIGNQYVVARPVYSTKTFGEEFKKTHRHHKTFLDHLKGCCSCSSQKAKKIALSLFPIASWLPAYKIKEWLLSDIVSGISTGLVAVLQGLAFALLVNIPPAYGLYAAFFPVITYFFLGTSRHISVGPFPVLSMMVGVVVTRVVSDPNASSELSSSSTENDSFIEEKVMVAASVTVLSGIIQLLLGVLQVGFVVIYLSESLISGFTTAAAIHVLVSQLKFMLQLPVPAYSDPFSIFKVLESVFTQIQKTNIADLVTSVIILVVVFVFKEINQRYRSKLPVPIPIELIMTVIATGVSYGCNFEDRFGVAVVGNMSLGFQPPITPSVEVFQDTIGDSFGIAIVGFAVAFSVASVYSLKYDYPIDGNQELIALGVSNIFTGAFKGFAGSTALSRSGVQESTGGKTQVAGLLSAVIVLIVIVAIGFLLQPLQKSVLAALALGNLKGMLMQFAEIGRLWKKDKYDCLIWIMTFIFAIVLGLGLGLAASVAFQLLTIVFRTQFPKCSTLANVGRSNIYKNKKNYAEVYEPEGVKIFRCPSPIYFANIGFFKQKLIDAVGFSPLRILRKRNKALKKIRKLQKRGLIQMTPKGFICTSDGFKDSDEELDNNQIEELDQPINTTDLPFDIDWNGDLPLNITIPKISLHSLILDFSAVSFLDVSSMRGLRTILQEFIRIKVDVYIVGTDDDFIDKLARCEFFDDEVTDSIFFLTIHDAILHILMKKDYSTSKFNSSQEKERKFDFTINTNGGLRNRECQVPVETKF
Procedure, shortened: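 Chloride/iodide exchange was assayed in FRT cells co-expressing murine slc26a3 and EYFP-H148Q/I152L/F46L. Cells in PBS received iodide-substituted PBS (NaCl replaced by 140 mM NaI), and the fluorescence quenching rate was measured. Concentration–inhibition data were fitted to a single-site model for IC50. Data are representative of 3 replicates.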

[1] = Time at which serum concentration stays above in vitro IC50 for inhibition of mouse slc26a3 expressed in FRT cells in mouse at 5 mg/kg, po or ip by LC-MS analysis; assay type: organism-based; conditions: in vivo
Procedure, shortened: (§1)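 Single intraperitoneal or oral dose in mice at 5 mg/kg (vehicle: saline with 5% DMSO and 10% Kolliphor HS 15) or 10 mg/kg (vehicle: PBS with 5% DMSO and 20% (2-hydroxypropyl)-β-cyclodextrin). Blood taken by retroorbital puncture at set times, serum separated by centrifugation at 4000 g for 20 min at 24 °C, compound quantified by LC/MS.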

[2] = Tmax in mouse at 5 mg/kg, po by LC-MS analysis; assay type: ADME, organism-based; conditions: in vivo; procedure, shortened: as §1
[3] = Cmax in mouse at 5 mg/kg, po by LC-MS analysis; assay type: ADME, organism-based; parameters: dose 5 mg/kg, route oral; conditions: in vivo; procedure, shortened: as §1
[4] = Cmax in mouse at 5 mg/kg, ip by LC-MS analysis; assay type: ADME, organism-based; parameters: dose 5 mg/kg, route intraperitoneal; conditions: in vivo; procedure, shortened: as §1
[5] = AUC in mouse at 5 mg/kg, po by LC-MS analysis; assay type: ADME, organism-based; conditions: in vivo; procedure, shortened: as §1
[6] = Tmax in mouse at 5 mg/kg, ip by LC-MS analysis; assay type: ADME, organism-based; conditions: in vivo; procedure, shortened: as §1
[7] = AUC in mouse at 5 mg/kg, ip by LC-MS analysis; assay type: ADME, organism-based; conditions: in vivo; procedure, shortened: as §1

Row | SMILES | IC50 (Chloride anion exchanger) [µM] | further results
1 | Cc1c(CC(=O)O)c(=O)oc2c(C)c(OCc3cc(C(F)(F)F)cc(C(F)(F)F)c3)ccc12 | 0.3 | 
2 | Cc1c(CC(=O)O)c(=O)oc2c(C)c(OCCn3cccc3)ccc12 | > 5 | 
3 | Cc1c(CC(=O)O)c(=O)oc2c(C)c(OCc3ccncc3)ccc12 | > 5 | 
4 | Cc1c(CC(=O)O)c(=O)oc2c(C)c(OCCc3cccc(C(F)(F)F)c3)ccc12 | > 5 | 
5 | CCCCCOc1ccc2c(C)c(CC(=O)O)c(=O)oc2c1C | 1 | 
6 | Cc1c(CC(=O)O)c(=O)oc2c(C)c(OCc3ccccc3Cl)ccc12 | 18 | 
7 | Cc1c(OCc2cccc(Br)c2)ccc2cc(C(=O)NO)c(=O)oc12 | 0.45 | 
8 | Cc1c(OCc2cccc(Br)c2)ccc2cc(C(N)=O)c(=O)oc12 | > 5 | 
9 | Cc1cccc(S(=O)(=O)Oc2ccc3c(C)c(CC(=O)O)c(=O)oc3c2C)c1 | > 5 | 
10 | Cc1cc(C)cc(COc2ccc3c(C)c(CC(=O)O)c(=O)oc3c2C)c1 | 15 | 
11 | Cc1c(CC(=O)O)c(=O)oc2c(C)c(OS(=O)(=O)c3cccc(Cl)c3)ccc12 | > 5 | 
12 | Cc1c(CC(=O)O)c(=O)oc2c(C)c(OCc3cccc(C(F)(F)F)n3)ccc12 | > 5 | 
13 | C=CCOc1ccc2c(C)c(CC(=O)O)c(=O)oc2c1C | > 5 | 
14 | COCCOc1ccc2c(C)c(CC(=O)O)c(=O)oc2c1C | > 5 | 
15 | Cc1c(CC(=O)O)c(=O)oc2c(C)c(OCc3ccccn3)ccc12 | > 5 | 
16 | Cc1c(CC(N)=O)c(=O)oc2c(C)c(OCc3cccc(Br)c3)ccc12 | 3.3 | 
17 | Cc1c(OCc2cccc(Br)c2)ccc2cc(C(=O)O)c(=O)oc12 | > 5 | 

Row | SMILES | IC50 (Chloride anion exchanger) [µM] | further results
18 | Cc1c(CC(=O)O)c(=O)oc2c(C)c(OCc3cc(F)cc(C(F)(F)F)c3)ccc12 | 0.06 | 
19 | Cc1c(CC(=O)O)c(=O)oc2c(C)c(OCCC(=O)O)ccc12 | > 5 | 
20 | Cc1c(CC(=O)O)c(=O)oc2c(C)c(OCc3ccccc3Br)ccc12 | 10 | 
21 | Cc1c(CCC(=O)O)c(=O)oc2c(C)c(OCc3cccc(Br)c3)ccc12 | > 5 | 
22 | Cc1c(CC(=O)O)c(=O)oc2c(C)c(OCc3ccc(I)cc3)ccc12 | > 5 | 
23 | Cc1c(OCc2cccc(I)c2)ccc2cc(C(=O)O)c(=O)oc12 | > 5 | 
24 | CCCCOc1ccc2c(C)c(CC(=O)O)c(=O)oc2c1C | 1.5 | 
25 | Cc1c(CC(=O)O)c(=O)oc2c(C)c(OCc3cccc(F)c3)ccc12 | 0.9 | 
26 | CCCOc1ccc2c(C)c(CC(=O)O)c(=O)oc2c1C | > 5 | 
27 | Cc1c(CC(=O)O)c(=O)oc2c(C)c(OCc3cccc(Cl)c3)ccc12 | 1 | 
28 | Cc1c(CC(=O)O)c(=O)oc2c(C)c(OCc3cccc(CO)n3)ccc12 | > 5 | 
29 | Cc1c(CC(=O)O)c(=O)oc2c(C)c(OCc3cccc(Br)c3)ccc12 |  | Time [1]: >= 24 hr; Tmax [2]: 5.8 h; Cmax [3]: 9.4 µM; Cmax [4]: 24.3 µM; AUC [5]: 124 µM·h; Tmax [6]: 1.5 h; AUC [7]: 231 µM·h
30 | Cc1c(CCC(=O)O)c(=O)oc2c(C)c(OCc3cccc(I)c3)ccc12 | > 5 | 
31 | Cc1cccc(COc2ccc3c(C)c(CC(=O)O)c(=O)oc3c2C)c1 | 0.5 | 
32 | Cc1c(CC(=O)O)c(=O)oc2c(C)c(OCc3ccc(Br)cc3)ccc12 | > 5 | 
33 | Cc1c(CC(=O)O)c(=O)oc2c(C)c(OCc3cccnc3)ccc12 | > 5 | 
34 | Cc1c(CC(=O)O)c(=O)oc2c(C)c(OCc3ccc(Cl)cc3)ccc12 | > 5 | 
